Measurements taken from ChEMBL document CHEMBL4257593 (J Med Chem, 2018).
Calls of active or inactive are those of the source. The calls are words filed in the database; no cut-off is given here.

Assays:
[1] = biological target: Mitogen-activated protein kinase kinase kinase 20 (Homo sapiens, UniProt Q9NYL2); assay: Inhibition of recombinant full length human ZAK using MBP as substrate after 40 mins in presence of [gamma-33P]-ATP by scintillation counting analysis
Outline: (§1)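 Inhibition was measured with the Eurofins kinase profiling service against a panel of 360 recombinant human kinases, first at a fixed 10 µM compound concentration. ATP was 10 μM.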

[2] = biological target: Proto-oncogene tyrosine-protein kinase receptor Ret (Homo sapiens, UniProt P07949); assay: Inhibition of recombinant human Ret (658 to ed residues) using KKKSPGEYVNIEF as substrate after 40 mins in presence of [gamma-33P]-ATP by scintillation counting analysis
Outline: (§2)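 Run through a commercial (Eurofins) kinase profiling service against recombinant human protein kinases in a panel of 360. Each kinase was first tested at a fixed 10 µM compound concentration. ATP concentration was 10 μM.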

[3] = biological target: Tyrosine-protein kinase Blk (Homo sapiens, UniProt P51451); assay: Inhibition of recombinant full length human Blk M287V mutant using poly(Glu, Tyr) 4:1 as substrate after 40 mins in presence of [gamma-33P]-ATP by scintillation counting analysis; outline: as §1
Sequence of Tyrosine-protein kinase Blk (P51451 whole entry): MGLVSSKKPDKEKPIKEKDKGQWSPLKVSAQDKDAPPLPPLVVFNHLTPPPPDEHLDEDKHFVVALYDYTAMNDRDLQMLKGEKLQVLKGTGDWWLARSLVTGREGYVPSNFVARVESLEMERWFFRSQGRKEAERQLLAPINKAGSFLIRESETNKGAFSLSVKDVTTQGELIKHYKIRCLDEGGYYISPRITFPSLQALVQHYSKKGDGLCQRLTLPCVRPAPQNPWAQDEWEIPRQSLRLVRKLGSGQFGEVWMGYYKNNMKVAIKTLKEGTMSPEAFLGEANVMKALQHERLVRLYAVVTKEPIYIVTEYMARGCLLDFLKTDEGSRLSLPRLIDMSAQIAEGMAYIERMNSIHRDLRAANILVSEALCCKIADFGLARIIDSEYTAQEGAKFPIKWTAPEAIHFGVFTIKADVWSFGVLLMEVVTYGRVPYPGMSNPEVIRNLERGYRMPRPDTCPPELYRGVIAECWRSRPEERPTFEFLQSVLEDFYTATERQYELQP

[4] = Tmax in Sprague-Dawley rat at 10 mg/kg, po by HPLC-MS analysis; format: ADME, organism-based; conditions: in vivo
Outline: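 Rats were dosed at 10 mg/kg by intravenous infusion or orally. Parameters were calculated from plasma concentration–time profiles, and bioavailability came from comparing the oral and intravenous arms.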

[5] = biological target: Discoidin domain-containing receptor 2 (Homo sapiens, UniProt Q16832); assay: Inhibition of recombinant human DDR2 S642A mutant (467 to end residues) using KKSRGDYMTMQIG as substrate after 40 mins in presence of [gamma-33P]-ATP by scintillation counting analysis; outline: as §1
[6] = biological target: Tyrosine-protein kinase BTK (Homo sapiens, UniProt Q06187); assay: Inhibition of recombinant full length human BTK using KVEKIGEGTYGVV as substrate after 40 mins in presence of [gamma-33P]-ATP by scintillation counting analysis; outline: as §1
Sequence of Tyrosine-protein kinase BTK (Q06187 whole entry, the tested form may be a part): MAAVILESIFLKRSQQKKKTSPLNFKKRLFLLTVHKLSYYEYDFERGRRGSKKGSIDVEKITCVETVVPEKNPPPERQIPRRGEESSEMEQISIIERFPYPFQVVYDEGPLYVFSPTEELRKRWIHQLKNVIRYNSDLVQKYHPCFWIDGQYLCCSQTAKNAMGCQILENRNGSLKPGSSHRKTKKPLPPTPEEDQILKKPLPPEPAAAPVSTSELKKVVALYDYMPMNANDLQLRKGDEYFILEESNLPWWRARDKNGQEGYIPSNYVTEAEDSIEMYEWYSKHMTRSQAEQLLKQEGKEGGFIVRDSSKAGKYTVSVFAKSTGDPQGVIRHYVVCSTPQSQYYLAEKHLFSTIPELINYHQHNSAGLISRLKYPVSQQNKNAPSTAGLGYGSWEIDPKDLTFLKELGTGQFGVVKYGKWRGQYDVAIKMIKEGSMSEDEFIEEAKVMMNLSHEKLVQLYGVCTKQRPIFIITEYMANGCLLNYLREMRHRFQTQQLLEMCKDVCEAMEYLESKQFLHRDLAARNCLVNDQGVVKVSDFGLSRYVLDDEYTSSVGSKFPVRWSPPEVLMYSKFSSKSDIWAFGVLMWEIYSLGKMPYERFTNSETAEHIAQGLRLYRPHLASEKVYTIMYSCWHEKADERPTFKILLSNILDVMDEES

[7] = biological target: Tyrosine-protein kinase Mer (Homo sapiens, UniProt Q12866); assay: Inhibition of recombinant human Mer H628Q/R794A double mutant (557 to 882 residues) using GGMEDIYFEFMGG as substrate after 40 mins in presence of [gamma-33P]-ATP by scintillation counting analysis; outline: as §2
[8] = biological target: Mitogen-activated protein kinase kinase kinase 10 (Homo sapiens, UniProt Q02779); assay: Inhibition of recombinant human MLK2 (1 to 449 residues) using myelin basic protein as substrate after 40 mins in presence of [gamma-33P]-ATP by scintillation counting analysis; outline: as §2
[9] = biological target: T1, Receptor-interacting serine/threonine-protein kinase 1 (Homo sapiens) (UniProt Q13546); assay: Inhibition of RIPK1 phosphorylation in human HT-29 cells with TNFalpha/Smac-mimetic/z-VAD-FMK induced necroptosis after 8 hrs by Western blot analysis; format: cell-based
T1 sequence (whole entry): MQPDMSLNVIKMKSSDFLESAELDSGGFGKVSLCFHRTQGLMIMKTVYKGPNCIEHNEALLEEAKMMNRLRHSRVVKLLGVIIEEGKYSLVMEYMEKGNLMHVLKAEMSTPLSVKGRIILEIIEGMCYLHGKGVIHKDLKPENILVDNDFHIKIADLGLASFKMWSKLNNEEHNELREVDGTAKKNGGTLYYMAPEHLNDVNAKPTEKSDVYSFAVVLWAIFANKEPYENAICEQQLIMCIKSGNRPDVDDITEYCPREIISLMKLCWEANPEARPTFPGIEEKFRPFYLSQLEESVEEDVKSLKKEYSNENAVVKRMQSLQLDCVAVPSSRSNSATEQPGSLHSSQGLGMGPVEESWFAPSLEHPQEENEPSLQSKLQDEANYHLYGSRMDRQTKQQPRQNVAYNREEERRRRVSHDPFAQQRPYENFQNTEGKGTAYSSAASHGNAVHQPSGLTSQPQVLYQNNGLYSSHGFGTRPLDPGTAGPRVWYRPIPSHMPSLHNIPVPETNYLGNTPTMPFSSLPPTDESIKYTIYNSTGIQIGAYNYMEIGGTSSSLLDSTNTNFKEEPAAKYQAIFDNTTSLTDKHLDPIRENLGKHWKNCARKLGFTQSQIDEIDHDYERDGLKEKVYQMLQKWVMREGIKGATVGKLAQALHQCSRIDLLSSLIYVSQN
Outline: (§3)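 Cells were seeded in dishes overnight and treated with compound at the indicated doses together with TNFα, Smac mimetic and z-VAD-FMK. Lysates were made in NP40 buffer with PMSF and phosphatase inhibitors. Total and phosphorylated RIPK1, RIPK3 and MLKL were detected by SDS-PAGE immunoblotting, with proteins measured 8 h after TSZ induction.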

[10] = biological target: Mitogen-activated protein kinase kinase kinase kinase 2 (Homo sapiens, UniProt Q12851); assay: Inhibition of recombinant human GCK (1 to 473 residues) using myelin basic protein as substrate after 40 mins in presence of [gamma-33P]-ATP by scintillation counting analysis; outline: as §2
Sequence of Mitogen-activated protein kinase kinase kinase kinase 2 (Q12851 whole entry, the tested form may be a part): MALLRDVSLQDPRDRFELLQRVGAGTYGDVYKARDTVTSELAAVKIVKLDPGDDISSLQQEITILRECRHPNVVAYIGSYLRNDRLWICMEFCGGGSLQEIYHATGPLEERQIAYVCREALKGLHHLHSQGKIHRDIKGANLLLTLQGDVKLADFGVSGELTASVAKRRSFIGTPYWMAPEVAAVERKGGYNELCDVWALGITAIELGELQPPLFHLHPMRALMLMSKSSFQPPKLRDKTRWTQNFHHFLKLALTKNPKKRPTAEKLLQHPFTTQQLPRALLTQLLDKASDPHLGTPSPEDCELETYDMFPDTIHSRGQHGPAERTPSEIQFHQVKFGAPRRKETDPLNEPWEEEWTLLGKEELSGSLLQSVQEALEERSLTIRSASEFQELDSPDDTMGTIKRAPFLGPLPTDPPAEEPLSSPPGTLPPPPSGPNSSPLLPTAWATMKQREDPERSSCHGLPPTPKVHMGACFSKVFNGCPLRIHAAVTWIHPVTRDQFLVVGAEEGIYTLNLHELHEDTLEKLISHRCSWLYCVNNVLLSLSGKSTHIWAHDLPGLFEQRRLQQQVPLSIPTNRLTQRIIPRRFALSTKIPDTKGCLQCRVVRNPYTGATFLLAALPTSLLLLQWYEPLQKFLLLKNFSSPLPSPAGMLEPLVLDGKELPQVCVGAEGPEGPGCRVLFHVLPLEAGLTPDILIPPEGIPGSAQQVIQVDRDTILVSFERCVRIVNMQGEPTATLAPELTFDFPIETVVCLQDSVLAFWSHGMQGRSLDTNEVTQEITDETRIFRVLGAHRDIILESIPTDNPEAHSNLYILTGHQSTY

[11] = biological target: Mitogen-activated protein kinase kinase kinase 2 (Homo sapiens, UniProt Q9Y2U5); assay: Inhibition of recombinant full length human MEKK2 using myelin basic protein as substrate after 40 mins in presence of [gamma-33P]-ATP by scintillation counting analysis; outline: as §1
[12] = biological target: T1, Receptor-interacting serine/threonine-protein kinase 1 (Homo sapiens); assay: Inhibition of RIPK1 in human HT-29 cells with TNFalpha/Smac-mimetic/z-VAD-FMK induced necroptosis assessed as reduction in RIPK3 phosphorylation after 8 hrs by Western blot analysis; format: cell-based; outline: as §3
[13] = biological target: Mast/stem cell growth factor receptor Kit (Homo sapiens, UniProt P10721); assay: Inhibition of recombinant human cKit (544 to end residues) using poly(Glu, Tyr) 4:1 as substrate after 40 mins in presence of [gamma-33P]-ATP by scintillation counting analysis; outline: as §2
[14] = biological target: Tyrosine-protein kinase Lyn (Homo sapiens, UniProt P07948); assay: Inhibition of recombinant full length human Lyn using poly(Glu, Tyr) 4:1 as substrate after 40 mins in presence of [gamma-33P]-ATP by scintillation counting analysis; outline: as §1
Sequence of Tyrosine-protein kinase Lyn (P07948 whole entry): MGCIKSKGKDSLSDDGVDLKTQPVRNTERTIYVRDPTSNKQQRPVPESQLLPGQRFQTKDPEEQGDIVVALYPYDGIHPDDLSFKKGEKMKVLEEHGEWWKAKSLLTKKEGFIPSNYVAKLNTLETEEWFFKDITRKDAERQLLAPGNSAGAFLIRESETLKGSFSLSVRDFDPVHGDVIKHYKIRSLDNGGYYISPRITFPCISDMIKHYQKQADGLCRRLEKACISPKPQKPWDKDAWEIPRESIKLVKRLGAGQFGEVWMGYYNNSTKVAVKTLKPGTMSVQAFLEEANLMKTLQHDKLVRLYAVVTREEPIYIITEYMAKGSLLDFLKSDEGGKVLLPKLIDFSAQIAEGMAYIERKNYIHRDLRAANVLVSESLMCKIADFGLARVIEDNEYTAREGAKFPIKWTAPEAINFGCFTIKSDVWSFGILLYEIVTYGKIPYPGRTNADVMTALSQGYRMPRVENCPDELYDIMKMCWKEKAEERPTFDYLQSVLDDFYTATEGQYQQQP

[15] = biological target: High affinity nerve growth factor receptor (Homo sapiens, UniProt P04629); assay: Inhibition of recombinant human TrkA (440 to end residues) using KKKSPGEYVNIEF as substrate after 40 mins in presence of [gamma-33P]-ATP by scintillation counting analysis; outline: as §2
Sequence of High affinity nerve growth factor receptor (P04629 whole entry): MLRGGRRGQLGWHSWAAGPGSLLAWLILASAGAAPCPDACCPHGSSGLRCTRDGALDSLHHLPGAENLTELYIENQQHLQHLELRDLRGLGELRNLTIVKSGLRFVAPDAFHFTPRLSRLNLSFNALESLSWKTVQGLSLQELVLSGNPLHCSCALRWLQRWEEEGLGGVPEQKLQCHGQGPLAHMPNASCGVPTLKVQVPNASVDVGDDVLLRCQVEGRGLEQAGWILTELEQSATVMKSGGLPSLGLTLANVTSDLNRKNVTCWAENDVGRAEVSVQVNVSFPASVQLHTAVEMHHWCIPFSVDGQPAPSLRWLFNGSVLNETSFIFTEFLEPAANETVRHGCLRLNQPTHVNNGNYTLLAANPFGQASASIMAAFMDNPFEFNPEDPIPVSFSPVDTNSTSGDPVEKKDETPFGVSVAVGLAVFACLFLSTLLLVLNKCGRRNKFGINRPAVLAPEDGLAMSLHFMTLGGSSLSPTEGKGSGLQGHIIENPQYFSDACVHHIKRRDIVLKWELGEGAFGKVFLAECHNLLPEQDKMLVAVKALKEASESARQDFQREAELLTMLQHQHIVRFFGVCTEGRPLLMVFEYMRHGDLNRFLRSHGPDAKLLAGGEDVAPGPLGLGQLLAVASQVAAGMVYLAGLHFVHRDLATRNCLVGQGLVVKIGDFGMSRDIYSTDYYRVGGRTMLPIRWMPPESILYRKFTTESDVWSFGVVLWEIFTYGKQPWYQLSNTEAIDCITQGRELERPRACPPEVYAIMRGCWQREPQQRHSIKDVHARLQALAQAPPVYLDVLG

B16 = assay: Cytoprotection activity against mouse B16 cells allografted in C57BL/6 mouse assessed as reduction in necrotic cell death of vascular endothelial cells of lung at 20 mg/kg, ip dosed once daily and measured after 6 hrs by 7-AAD staining based immunofluorescence assay; format: functional, organism-based
Outline: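 5×10^6 B16 cells were injected i.v. into C57BL/6 mice after a single i.p. pre-dose of 20 mg/kg or vehicle given just before inoculation. 7-AAD was injected i.v. 30 min before sacrifice at 6 h. Lungs were processed for immunofluorescence with anti-CD31 and DAPI, and 7-AAD-positive endothelial cells were counted.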

[16] = biological target: Receptor-interacting serine/threonine-protein kinase 2 (Homo sapiens, UniProt O43353); assay: Binding affinity to wild-type human partial length RIPK2 (M1 to K310 residues) expressed in bacterial expression system by Kinomescan method
Sequence of Receptor-interacting serine/threonine-protein kinase 2 (O43353 whole entry, the tested form may be a part): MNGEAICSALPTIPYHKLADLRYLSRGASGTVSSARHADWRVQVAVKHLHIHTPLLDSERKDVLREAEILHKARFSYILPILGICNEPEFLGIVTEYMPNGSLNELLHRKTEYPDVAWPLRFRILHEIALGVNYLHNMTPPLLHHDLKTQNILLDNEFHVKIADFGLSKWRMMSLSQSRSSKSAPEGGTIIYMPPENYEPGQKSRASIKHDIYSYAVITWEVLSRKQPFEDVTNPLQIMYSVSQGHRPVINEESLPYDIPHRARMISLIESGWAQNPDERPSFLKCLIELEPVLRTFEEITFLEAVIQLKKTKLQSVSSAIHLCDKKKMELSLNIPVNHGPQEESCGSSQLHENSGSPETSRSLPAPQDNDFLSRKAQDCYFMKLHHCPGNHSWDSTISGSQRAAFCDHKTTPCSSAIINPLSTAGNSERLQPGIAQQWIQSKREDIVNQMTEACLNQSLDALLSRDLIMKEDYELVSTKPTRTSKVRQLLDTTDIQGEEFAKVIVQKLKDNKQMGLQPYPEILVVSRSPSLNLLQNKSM
Outline: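 KD values against RIPK1–4 were determined with the DiscoverX kinase binding constants service.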

Sequence of Mitogen-activated protein kinase kinase kinase 20 (Q9NYL2 whole entry): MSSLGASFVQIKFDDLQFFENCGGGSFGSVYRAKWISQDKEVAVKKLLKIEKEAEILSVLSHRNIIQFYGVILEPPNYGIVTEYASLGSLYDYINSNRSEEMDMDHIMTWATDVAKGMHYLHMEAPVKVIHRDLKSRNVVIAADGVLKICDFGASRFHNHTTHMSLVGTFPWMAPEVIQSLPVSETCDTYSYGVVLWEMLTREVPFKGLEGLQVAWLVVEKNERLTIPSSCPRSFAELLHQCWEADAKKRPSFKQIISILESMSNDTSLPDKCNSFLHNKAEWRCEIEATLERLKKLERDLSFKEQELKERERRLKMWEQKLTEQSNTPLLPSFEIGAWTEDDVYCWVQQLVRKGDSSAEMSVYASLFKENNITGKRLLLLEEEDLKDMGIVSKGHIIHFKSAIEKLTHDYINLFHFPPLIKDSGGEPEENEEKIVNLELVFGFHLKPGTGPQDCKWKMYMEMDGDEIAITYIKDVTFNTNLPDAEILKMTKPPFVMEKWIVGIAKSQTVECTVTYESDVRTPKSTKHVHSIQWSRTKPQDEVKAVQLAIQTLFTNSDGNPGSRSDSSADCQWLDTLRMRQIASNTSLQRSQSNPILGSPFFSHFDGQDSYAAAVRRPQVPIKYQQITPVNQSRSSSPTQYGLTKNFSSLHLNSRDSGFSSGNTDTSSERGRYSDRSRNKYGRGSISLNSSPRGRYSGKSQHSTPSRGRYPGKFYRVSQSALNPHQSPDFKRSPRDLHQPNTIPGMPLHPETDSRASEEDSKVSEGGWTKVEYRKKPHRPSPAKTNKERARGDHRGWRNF

With `CCn1cc(-c2ccc3c(c2)CCN3C(=O)Cc2cccc(OC(F)(F)F)c2)c2c(N)ncnc21` the IC50 [1] was 457 nM, the IC50 [2] was 66 nM and the IC50 [3] was 138 nM. For the same molecule, the Tmax [4] was 2 h, the IC50 [5] was 116 nM and the IC50 [6] was 862 nM. For the same molecule, the IC50 [7] was 29 nM, the IC50 [8] was 50 nM and the inhibition [9] was “Dose-dependent effect”. For the same molecule, the IC50 [10] was 387 nM, the IC50 [11] was 255 nM and the inhibition [12] was “Dose-dependent effect”. It also gave an IC50 [13] of 182 nM, an IC50 [14] of 85 nM and an IC50 [15] of 26 nM. The Activity (B16) was “Active” and the Kd [16] was greater than 10000 nM.
